# From PubChem BioAssay AID449761 (Broad Institute, 2010)
# Inconclusive results are not listed. Active and inactive are the calls of the source.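 How the source made its calls: active means compounds raising caspase signal with fitted AC50 no more than tenfold above the top tested dose; inconclusive means flat curve at 30 to 70% activity, or unusable fit; inactive means the rest.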
# Tested on: MEF WT non-primed, caspase-Glo luminescence, 3 h
# Assay: caspase activity of non-primed cells – cell-based, caspase-Glo luminescence, 3 h, counter-screen for Bcl2-A1 inhibitor project, dose response (AID 449761)
# In short: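 Incubation: 3 h compound at 37 °C, 1 h reagent at RT / System: Non-primed wild-type MEF cells / Signal: CaspaseGlo luminescence, reagent diluted 1:1 in 50 mM HEPES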
row,SMILES,AC50
1,O=C(Nc1ccc2oc(-c3cccc(F)c3)nc2c1)c1ccccc1F,> 35 µM (inactive)
2,CCCc1ccc(OCc2ccc(C(=O)N/N=C/c3cccc([N+](=O)[O-])c3)o2)c(OC)c1,6.35 µM
3,COC(=O)c1ccc2c(c1)C(C)(C)C(/C=C/c1ccccc1O)=[N+]2C,8.57 µM
4,CCOc1cc(/C=C2/C(=N)N3C=CSC3=NC2=O)ccc1OCCCOc1ccccc1C,8.09 µM
5,Cc1nn(-c2ccccc2)c(Cl)c1CN(C(=O)CCl)c1ccc(Cl)cc1,24.6 µM
6,CCOc1ccc(NCc2cccn2-c2nnc(N3CCC(C(=O)NCCCN4CC(C)CC(C)C4)CC3)s2)cc1 (stereo unspecified),> 35 µM (inactive)
7,Cc1cc(C)cc(NC(=O)/C(C#N)=C/c2cn(CC(=O)NCc3ccco3)c3ccccc23)c1,8.84 µM
8,O=C(Nc1ccc(Cl)cc1Cl)c1cccc(N2C(=O)C=CC2=O)c1,35.8 µM
9,COc1ccc(NC(=O)CSc2nc3ccc(Nc4nc(N5CCOCC5)nc(N5CCOCC5)n4)cc3s2)cc1,> 35 µM (inactive)
10,Nc1nc(F)nc2c1ncn2[C@@H]1O[C@H](CO)[C@@H](O)[C@H]1O,> 35 µM (inactive)
11,CC(C)(C)c1ccc2c(c1)OC(C(=O)N/N=C\c1ccc[nH]1)CO2 (stereo unspecified),> 35 µM (inactive)
12,N#Cc1cccnc1N1CCN(C(=O)c2cccc3c2C(=O)c2ccc(-c4ccc(Cl)c(C(F)(F)F)c4)cc2S3(=O)=O)CC1,> 35 µM (inactive)
13,CCc1ccc2nc(N(CCCN(C)C)C(=O)c3ccc(S(=O)(=O)N4CCc5ccccc5C4)cc3)sc2c1,> 35 µM (inactive)
14,Cc1cc(C(=O)CCl)c(C)n1CCc1ccc(Cl)cc1,> 35 µM (inactive)
15,O=C(NN=C1c2ccccc2-c2ccccc21)c1cccc(Br)c1,35.6 µM
16,O=C(NCCc1ccccc1)C(c1cccs1)N(C(=O)CCl)c1ccc(Cl)cc1 (stereo unspecified),16.4 µM
17,CCc1nc(N=Nc2c(O)[nH]c3ccccc23)c2c3c(sc2n1)CCC3,18.2 µM
18,CC(C)(C)[C@H](N)C(=O)N[C@H]1CCC2C3CC=C4C[C@@H](O)CC[C@]4(C)C3CC[C@@]21C (stereo partly specified),> 35 µM (inactive)
19,Cc1occc1-c1nnc(SCC(=O)NCCc2ccccc2)n1Cc1ccccc1,> 35 µM (inactive)
20,COc1ccccc1-c1cc(C(F)(F)F)nc(S(=O)(=O)CCCC(=O)N2CCOCC2)n1,8.99 µM
21,CCOC(=O)CSC1=N/C(=C/c2ccc(-n3cncn3)cc2)C(=O)N1C(C)=O,> 35 µM (inactive)
22,CC1CC(C)CN(C(=O)c2ccc(-c3ccc([N+](=O)[O-])cc3)o2)C1 (stereo unspecified),> 35 µM (inactive)
23,CC[C@H]1CN2CCc3cc(OC)c(OC)cc3[C@@H]2C[C@@H]1C[C@H]1NCCc2cc(OC)c(OC)cc21,> 35 µM (inactive)

row,SMILES,AC50
1,COc1ccc(NC(=O)C(=O)N/N=C\c2ccc(CNC(=O)C(=O)Nc3ccc(C)c(C)c3)o2)c(OC)c1,23.5 µM
2,COc1ccc(-c2oc(=O)c3cc(OC)c(OC)cc3c2/C=C/c2cccc([N+](=O)[O-])c2)cc1,> 35 µM (inactive)
3,COc1ccc(OC)c2sc(N(CCCN(C)C)C(=O)c3ccc(S(=O)(=O)N4CCc5ccccc5C4)cc3)nc12,> 35 µM (inactive)
4,Cc1cc(=O)[nH]c(SCC(=O)Nc2ccc(Br)cc2)c1C#N,> 35 µM (inactive)
5,Cc1ccc(S(=O)(=O)c2nnn3c2nc(Nc2cccc(C)c2)c2ccccc23)cc1,> 35 µM (inactive)
6,CN(c1ccccc1)c1ccc(/C=C/[N+](=O)[O-])cc1,8.45 µM
7,O=C(Nc1ccc([N+](=O)[O-])cc1)C(Cc1ccccc1)N1C(=O)c2cccc3cccc(c23)C1=O (stereo unspecified),> 35 µM (inactive)
8,COc1ccccc1CCNC(C)CCc1ccc(O)cc1 (stereo unspecified),> 35 µM (inactive)
9,COc1cc(NC(=O)c2ccccc2)c(OC)cc1NC(=O)Cc1ccc(Br)cc1,> 35 µM (inactive)
10,CCOC(=O)c1sc(NC(=O)CSc2nc(C)cc(C)c2C#N)c(C#N)c1C,> 35 µM (inactive)
11,COc1cc(/C=C(/C#N)c2nc3ccccc3[nH]2)ccc1OCC(=O)Nc1ccccc1C,5.91 µM
12,Cc1c(CCOC(=O)c2ccc(N3CCOCC3)c([N+](=O)[O-])c2)sc[n+]1CC#N,> 35 µM (inactive)
13,CC(=O)Nc1ccc(NC(=O)C(C)OC(=O)/C=C/c2cn(-c3ccccc3)nc2-c2cccnc2)cc1 (stereo unspecified),25 µM
14,NC(=S)c1cn(C2OC(CO)C(O)C2O)c2ncnc(N)c12 (stereo unspecified),> 35 µM (inactive)
15,CC(=O)OC(C)(C)/C=C/C(=O)[C@](C)(O)C1[C@H](O)C[C@@]2(C)C3CC=C4C(C[C@H](O)C(=O)C4(C)C)[C@]3(C)C(=O)C[C@]12C (stereo partly specified),> 35 µM (inactive)
16,CCC1CCCCN1S(=O)(=O)c1ccc(NC(=O)c2nc(S(C)(=O)=O)ncc2Cl)cc1 (stereo unspecified),4.2 µM
17,CN(C)C/C=C(\c1ccc(Br)cc1)c1cccnc1,> 35 µM (inactive)
18,COc1cc(SC#N)ccc1N=Cc1c(C)[nH]n(-c2ccc(C)cc2)c1=O,34.5 µM
19,O=C(Nc1ccc2oc(-c3ccccc3)nc2c1)c1ccccc1F,> 35 µM (inactive)
20,CCn1c(SCC(=O)c2ccccc2)nnc1-c1cc2cc(Br)ccc2o1,> 35 µM (inactive)
21,Cc1ccc(C#N)c(SCC(=O)Nc2nccs2)n1,> 35 µM (inactive)
22,O=c1c(Cl)c(Cl)cnn1Cc1ccccc1Cl,> 35 µM (inactive)
23,CCOC(=O)C1=C(c2ccccc2)O/C(=C(/C#N)C(F)(F)F)S1,> 35 µM (inactive)

row,SMILES,AC50
1,COc1ccc(OC[C@@H](O)CNC(=O)c2cccc3c2C(=O)c2ccc(-c4ccc(F)cc4OCc4ccccc4)cc2S3(=O)=O)cc1,> 35 µM (inactive)
2,O=C(/C=C/c1ccc(F)cc1)NC(=S)Nc1ccccc1C(=O)NC1CCCCC1,> 35 µM (inactive)
3,CCOc1cc(/C=C\[N+](=O)[O-])ccc1OCC(=O)Nc1ccccc1C,5.27 µM
4,CCOC(=O)COc1ccccc1/C=C\[N+](=O)[O-],12.2 µM
5,CC(CCc1ccccc1)NC(=O)c1ccc(NC(=O)c2ccccc2)cc1 (stereo unspecified),27.7 µM
6,O=C1/C(=C\c2c(NCCOCCO)nc3ccccn3c2=O)SC(=S)N1Cc1ccco1,> 35 µM (inactive)
7,CCOC(=O)Cc1csc(/N=C/c2c(O)n(-c3ccc(C)c(C)c3)c(=O)c3ccccc23)n1,9.55 µM
8,CCOC(=O)/C(=C\c1ccc([N+](=O)[O-])cc1)C(=O)c1cc(C(C)=O)c(Nc2ccccc2)s1,1.46 µM
9,O=C(NCc1ccccc1Br)c1cccc2c1C(=O)c1ccc(-c3ccc(OC(F)(F)F)cc3)cc1S2(=O)=O,> 35 µM (inactive)
10,COc1ccc(-c2ccc3c(c2)S(=O)(=O)c2cccc(C(=O)NCc4cccc(OC(F)(F)F)c4)c2C3=O)cc1OC,8.54 µM
11,Cc1ccc(-c2nc(NC(=O)c3nn(C)cc3[N+](=O)[O-])sc2C)cc1C,5.21 µM
12,COC(=O)c1ccc2c(c1)C(C)(C)C(/C=C/c1ccc(O)cc1)=[N+]2C,14.2 µM
13,O=C(CCl)N=c1sccn1Cc1ccccc1Cl,> 35 µM (inactive)
14,CCOCCCNC(=O)c1ccc2c(c1)N=C(CC)c1cc(Br)ccc1S2,> 35 µM (inactive)
15,COc1cc(NC(=O)c2ccc(C)cc2C)ccc1NC(=O)c1cc2ccccc2o1,30.4 µM
16,CCN(C(=O)CCN1C(=O)c2ccccc2S1(=O)=O)c1ccccc1,> 35 µM (inactive)
17,COc1cc(/C=C(/C#N)C(=O)Nc2ccc(Cl)cc2)ccc1Oc1nc(Cl)ncc1F,> 35 µM (inactive)
18,O=C(Nc1ccc2oc(-c3ccccc3Cl)nc2c1)c1cncc(Br)c1,30.7 µM
19,COc1ccc2c(c1)CCc1c(C(=O)Nc3cc(C)n(Cc4ccc(Cl)cc4)n3)noc1-2,14.2 µM
20,CC(C)(C)c1ccc(C(=O)Nc2ccc(O)c3c(=O)cc(-c4cccc(Cl)c4)oc23)cc1,> 35 µM (inactive)
21,Cc1ccc(N(Cc2cc(=O)[nH]c3ccccc23)C(=O)CCl)cc1,> 35 µM (inactive)
22,COc1ccc(-c2cc3ccccc3oc2=O)cc1NC(=S)NC(=O)c1ccc2c(c1)OCCO2,5.96 µM
23,Cc1ccc(C2(c3ccc(C)cc3)CC2C(=O)Nc2ccc([N+](=O)[O-])cc2O)cc1 (stereo unspecified),> 35 µM (inactive)

row,SMILES,AC50
1,Cc1ccc(C)c(NC(=S)NC(NC(=O)Cc2cccc3ccccc23)C(Cl)(Cl)Cl)c1 (stereo unspecified),12 µM
2,COc1ccccc1-c1cn[nH]c1-c1ccc(OCc2ccccc2)cc1O,> 35 µM (inactive)
3,CCCCCCCC/C=C\CCCCCCCC(=O)NCCc1ccc(O)c(O)c1,14 µM
4,COc1ccc(-c2ccc3c(c2)S(=O)(=O)c2cccc(C(=O)NCCOc4ccccc4)c2C3=O)cc1OC,> 35 µM (inactive)
5,CC(C)N=c1scc(-c2ccco2)n1/N=C/c1ccc(O)c(O)c1,> 35 µM (inactive)
6,O=C(COc1ccc(/C=N/NC(=O)c2cc3ccccc3o2)cc1Br)Nc1ccccc1,28.5 µM
7,COc1ccc(C=C2C=C(C(C)(C)C)C(=O)C(C(C)(C)C)=C2)cc1OC,2.98 µM
8,Cc1c(C=O)c(C=O)c(C)n1Cc1ccccc1,> 35 µM (inactive)
9,COc1ccc(C2CC(c3c(O)cc(C)oc3=O)=NCCS2)c(OC)c1 (stereo unspecified),> 35 µM (inactive)
10,Cc1ccc2c(c1)c(C1=c3ccccc3=NC1=O)c(O)n2C,> 35 µM (inactive)
11,CCc1ccc(Nc2n[n+](-c3ccccc3)c(/C=C/c3ccccc3)s2)cc1,9.79 µM
12,CC(C)(C)C1CCc2onc(C(=O)Nc3cccc(O)c3)c2C1 (stereo unspecified),> 35 µM (inactive)
13,Cc1cc(C)cc(Cn2ncc(Cl)c(Cl)c2=O)c1,> 35 µM (inactive)
14,CC(C)CC(NC(=O)c1ccc(Cl)cc1)C(=O)OCC(=O)c1ccc2c(c1)NC(=O)CO2 (stereo unspecified),4.28 µM
15,CCOC(=O)c1c(C)oc2c1c(CN1CCN(C(=O)OCC)CC1)c(O)c1ccccc12,20.8 µM
16,Cc1cccc(Nc2nc(N)c([N+](=O)[O-])c(N3CCCC(C)C3)n2)c1 (stereo unspecified),> 35 µM (inactive)
17,Cc1ccc(-c2nc(NC(=O)c3nn(C)cc3[N+](=O)[O-])sc2C)cc1,5.96 µM
18,CN1C2CCC1/C(=C/c1ccccn1)C(=O)/C2=C\c1ccccn1,> 35 µM (inactive)
19,COc1ccc(S(=O)(=O)N2CC(O)CC2C(=O)OCC(=O)Nc2ccc(Cl)cn2)cc1 (stereo unspecified),> 35 µM (inactive)
20,CC(C)CCN(C(=O)Cc1ccc(Cl)c(Cl)c1)c1c(N)n(Cc2ccccc2)c(=O)[nH]c1=O,14.6 µM
21,Cc1ccc(C(=O)/C=C/C(=O)c2ccc(C)cc2)cc1,5.73 µM
22,CCOc1cc(/C=N/Nc2cc(C)nc(-n3nc(C)cc3C)n2)ccc1O,> 35 µM (inactive)
